Measurements taken from PMC5125022 (ACS chemical neuroscience, 2016).
Several values for one entry are separate records, joined by “and”; a condition that tells them apart may be missing. Equal entries are not always repeated. Where two headings read alike, the source gives them in different places.

Key:
KOR [1] = target: T1, KOR (Homo sapiens, UniProt P41145); experiment: Competitive radioligand binding, KOR; settings: ratio of Ki KOR / Ki MOR
Summary of the method: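 Membranes from CHO cells stably expressing a single opioid receptor were incubated with test compound at various concentrations and either [3H]naloxone (MOR) or [3H]norBNI (KOR) for 1 h at 30 °C. Specific binding was the difference between binding without and with 10 µM naltrexone. IC50 came from linear regression of Hill plots, and Ki from Cheng-Prusoff. Selectivity is the KOR Ki/MOR Ki ratio, from three independent experiments.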

MOR [2] = target: T2, MOR (Mus musculus, UniProt P42866); experiment: [35S]GTPγS-binding assay in low MOR-expressing CHO cell line; format: biochemical
Summary of the method: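 Low-MOR-expressing CHO cell material was incubated for 90 min at 30 °C with varying test compound or 3 µM DAMGO (full-agonist reference). Nonspecific binding used 10 µM unlabeled GTPγS. Reactions were stopped by GF/B vacuum filtration, and bound radioactivity was read by scintillation counting. Triplicates gave 3 independent determinations. EC50 and Emax came from nonlinear one-site fits.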

KOR [3] = target: T1, KOR; experiment: [35S]GTPγS-binding assay in KOR-expressing CHO cell line; format: biochemical
Summary of the method: (§1)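 CHO-cell membranes expressing DOR or KOR (10 µg protein) were incubated for 90 min at 30 °C in assay buffer. The mix held 10 µM GDP, 0.1 nM [35S]GTPγS, and varying test compound or a 3 µM full-agonist reference (SNC80 for DOR, U50,488H for KOR). Nonspecific binding used 10 µM unlabeled GTPγS. Reactions were stopped by rapid vacuum filtration through glass-fibre filters, and bound radioactivity was read by liquid scintillation. Assays ran in triplicate, with 3 independent determinations. EC50 and Emax came from nonlinear one-site fits.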

DOR = DOR (Homo sapiens, UniProt P41143); experiment: [35S]GTPγS-binding assay in DOR-expressing CHO cell line; format: biochemical
Summary of the method: as §1

Swiss Webster mice [4] = experiment: Warm water tail immersion; format: in vivo, mouse
[5] = system: circular muscle of the mouse colon; format: cell-based; settings: for Inhibition of morphine-induced contractions: 1 nM antagonist, distal or proximal colon, data not shown; for Antagonism of morphine effects: Figure 6A; for Contractions induced by compound alone: concentrations up to 30 μM, distal and proximal colon preparations
Swiss Webster mice [6] = experiment: Colonic bead expulsion assay; format: in vivo, mouse
Swiss Webster mice [7] = experiment: Charcoal gavage intestinal motility assay; format: in vivo, mouse
[8] = system: Longitudinal Muscle Myenteric Plexus (LMMP) preparations from the guinea pig ileum; experiment: Electrical field stimulated contractions in LMMP preparations; format: cell-based; settings: Figure 8A
Swiss Webster mice [9] = experiment: Acetic acid induced writhing assay; format: in vivo, mouse
MOR [10] = target: T2, MOR; settings: Emax relative to full agonist DAMGO (100%), ref 9b; cited from earlier work
KOR [11] = target: T1, KOR; settings: ref 9b, cited from earlier work
[12] = Emax relative to full agonist U50,488H (100%)
[13] = 10 nM antagonist, proximal colon, Figure 6C
[14] = 100 nM antagonist, distal colon, Figure 6B

**Q.** With “1-Benzyl-17-Cyclopropylmethyl-3,14β-dihydroxy-4,5α-epoxy-6β-[(4'-pyridyl)acetamido]morphinan [BNAP]” as the compound, how does the “Selectivity (κ/μ)” value (KOR [1]) read?
**A.** 4.6 (κ/μ)

**Q.** What about the “% max of agonist” value (MOR [2]; Emax relative to full agonist DAMGO (100%)) of the same compound?
**A.** 14.6% and 14.6 ± 0.9%

**Q.** What about the EC50 (MOR [2]; [35S]GTPγS binding) of the same compound?
**A.** 4.84 nM and 4.8 nM

**Q.** What about the “% max of agonist” value (KOR [3]; [12]) of the same compound?
**A.** 45.9 ± 1.7%

**Q.** And the EC50 (KOR [3]; [35S]GTPγS binding)?
**A.** 2.9 ± 1.1 nM

**Q.** What about the “% max of agonist” value (DOR; Emax relative to full agonist SNC80 (100%)) of the same compound?
**A.** 9.2 ± 2.2%

**Q.** What about the EC50 (DOR; [35S]GTPγS binding) of the same compound?
**A.** 108 ± 69 nM

**Q.** What about the “Antinociceptive effect of compound alone” value (Swiss Webster mice [4]; 1.0 μg/5 μL ICV, compared to morphine alone, mice, Figure 4) of the same compound?
**A.** did not produce significant antinociception

**Q.** And the “Antagonism of morphine antinociception” value (Swiss Webster mice [4]; 10 mg/kg s.c., any morphine dose tested, mice, Figure 3)?
**A.** did not significantly antagonize morphine antinociception

**Q.** What about the “Antinociceptive effect of compound alone” value (Swiss Webster mice [4]; 10 mg/kg s.c., mice, Figure 3) of the same compound?
**A.** did not produce significant antinociceptive effects

**Q.** What about the “Reversal of morphine antinociception” value (Swiss Webster mice [4]; ICV, increasing concentrations, mice, Figure 4) of the same compound?
**A.** dose dependent reversal of morphine antinociception

**Q.** And the “Dose giving complete reversal of morphine antinociception” value (Swiss Webster mice [4]; ICV, mice, Figure 4)?
**A.** 0.3 μg/5 μL

**Q.** What about the “Inhibition of morphine-induced contractions” value [5] of the same compound?
**A.** neither NAP nor BNAP showed significant inhibition

**Q.** And the “Antagonism of morphine effects” value ([5]; 10 nM antagonist, distal colon)?
**A.** neither NAP nor BNAP showed significant antagonism

**Q.** What about the “Morphine pD2 in the presence of antagonist” value (“Morphine pD2 in the presence” below) [5, 13] of the same compound?
**A.** 5.9

**Q.** And the “Morphine pD2 in the presence” value [5, 14]?
**A.** 5.2

**Q.** And the “Change of morphine pD2 on raising the antagonist concentration” value ([5]; 100 nM versus 10 nM antagonist, proximal colon)?
**A.** no further reduction of the morphine pD2

**Q.** And the “Contractions induced by compound alone” value [5]?
**A.** Neither BNAP nor NAP alone at concentrations up to 30 μM induced contractions

**Q.** And the Bead expulsion time (Swiss Webster mice [6]; BNAP alone 10 mg/kg, mice (naive 17 min))?
**A.** 43 min

**Q.** What about the “Antagonism of morphine's effect on bead expulsion” value (Swiss Webster mice [6]; given with morphine or 5 or 15 min before morphine) of the same compound?
**A.** no significant antagonism of morphine's effects was observed

**Q.** What about the “Decrease of intestinal motility” value (Swiss Webster mice [7]; charcoal gavage, mice, Figure 7B) of the same compound?
**A.** 1.5 fold

**Q.** And the “Reversal of morphine induced inhibition of intestinal motility” value (Swiss Webster mice [7]; mice)?
**A.** unable to reverse morphine induced inhibition of intestinal motility

**Q.** And the “pIC50 for inhibition of EFS contractions” value [8]?
**A.** 7.86 ± 0.07

**Q.** And the “Activity in hypernociceptive model of visceral pain” value (Swiss Webster mice [9]; mice with 5-day 75 mg morphine pellet, Figure 9B)?
**A.** active at three fold lower concentration

**Q.** And the Number of writhes (Swiss Webster mice [9]; s.c., naive mice, Figure 9A)?
**A.** dose dependently reduced the number of writhes

**Q.** Which “Inhibition of morphine-induced contractions” value [5] does the source give for `O=C(N[C@@H]1CC[C@@]2(O)[C@H]3Cc4ccc(O)c5c4[C@@]2(CCN3CC2CC2)[C@H]1O5)c1ccncc1` [NAP, 17-Cyclopropylmethyl-3,14beta-dihydroxy-4,5alpha-epoxy-6beta-(4'-pyridylcarboxamido)morphinan, reference compound] here?
**A.** neither NAP nor BNAP showed significant inhibition

**Q.** And the “Antagonism of morphine effects” value ([5]; 10 nM antagonist, distal colon)?
**A.** neither NAP nor BNAP showed significant antagonism

**Q.** And the “Morphine pD2 in the presence” value [5, 13]?
**A.** 5.9

**Q.** And the “Morphine pD2 in the presence” value [5, 14]?
**A.** 5.3

**Q.** And the “Contractions induced by compound alone” value [5]?
**A.** Neither BNAP nor NAP alone at concentrations up to 30 μM induced contractions

**Q.** And the “% max of agonist” value (MOR [10])?
**A.** 22.72 ± 0.84% and 22.7 ± 0.8%

**Q.** What about the “% max of agonist” value (KOR [11]; [12]) of the same compound?
**A.** 45.5 ± 4.4%

**Q.** What about the EC50 (KOR [11]; [35S]GTPγS binding) of the same compound?
**A.** 28.8 ± 14.4 nM

**Q.** Which results are given for `CN1CC[C@]23c4c5ccc(O)c4O[C@H]2[C@@H](O)C=C[C@H]3[C@H]1C5` [morphine, Morphine, reference compound]?
**A.** Antinociception (Swiss Webster mice [4]; mouse, in vivo): dose dependently induced antinociception; Bead expulsion time (Swiss Webster mice [6]; mouse, in vivo): 75 min; Decrease of intestinal motility (Swiss Webster mice [7]; mouse, in vivo): 3 fold

**Q.** With DAMGO [reference compound] as the compound, how does the “pIC50 for inhibition of EFS contractions” value [8] read?
**A.** 7.67 ± 0.03
